ED50, Activity and EC50 data for six compounds are collected here from ChEMBL document CHEMBL1148823, “Inactivation of O(6)-alkylguanine-DNA alkyltransferase by folate esters of O(6)-benzyl-2'-deoxyguanosine and of O(6)-[4-(hydroxymethyl)benzyl]guanine” (J Med Chem, 2007).

Experiment [1] is filed under the species Homo sapiens. Put plainly: Inactivation of human alkyltransferase in absence of DNA. A digest of the protocol:
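Purified recombinant human alkyltransferase was incubated with a range of inhibitor concentrations for 30 min at 37°C. The reaction buffer was 50 mM Tris-HCl pH 7.6, 0.1 mM EDTA and 5.0 mM dithiothreitol, with 50 μg hemocyanin and no DNA. ED50 was read from plots of % remaining activity against inhibitor concentration. Values are means of 3–5 repeats or of two experiments.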

The species entered for experiment [2] is Homo sapiens. Put plainly: (§1) Inactivation of human alkyltransferase in presence of DNA. Put shortly:
(§2)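 Purified recombinant human alkyltransferase was incubated with a range of inhibitor concentrations plus 10 μg calf thymus DNA for 30 min at 37°C. The buffer was 50 mM Tris-HCl pH 7.6, 0.1 mM EDTA and 5.0 mM DTT. ED50 came from graphs of % remaining activity against inhibitor concentration. Values are means of 3–5 repeats or of two experiments.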

In the next experiment the test system is HT-29. Nature of the experiment: Induction of sensitization to BCNU-induced killing in human HT29 cells. The format is functional, cell-based. Put shortly:
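HT29 cells in RPMI with 10% FBS were given inhibitor for 2 h before 40 μM BCNU for 2 h. Alternatively, cells grown 48 h in folate-free RPMI got inhibitor for 8 h before 20 μM BCNU for 2 h. Inhibitor-containing medium followed for 16–18 h. Cells were replated at 250–1000 per flask and grown 8 days. Survival was scored as crystal violet-stained colonies.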

For experiment [3], the system named is T1, Methylated-DNA--protein-cysteine methyltransferase (Homo sapiens), P16455 [P140K].
T1 sequence (whole entry): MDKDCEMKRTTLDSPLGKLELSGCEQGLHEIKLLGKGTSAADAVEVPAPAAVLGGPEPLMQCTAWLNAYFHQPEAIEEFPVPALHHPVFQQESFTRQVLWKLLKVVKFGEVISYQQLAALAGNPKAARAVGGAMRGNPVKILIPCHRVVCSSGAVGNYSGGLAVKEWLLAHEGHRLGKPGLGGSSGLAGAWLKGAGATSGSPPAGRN
Put plainly: Inactivation of human alkyltransferase P140K mutant.

The subject of the next experiment is KB. Put plainly: Induction of sensitization to BCNU-induced killing in human KB cells. The format is functional, cell-based. A digest of the protocol: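 KB cells were grown 48 h in folate-free RPMI with 10% FBS and plated at 10⁶ per flask. After 24 h they were exposed to inhibitor at different concentrations for 8 h, then 40 μM BCNU for 2 h. Medium with inhibitor but no BCNU was given for 16–18 h. Cells were replated at 250–1000 per flask for 8 days of colony formation. Colonies were stained with crystal violet and counted.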

The next experiment concerns A549. Put plainly: Induction of sensitization to BCNU-induced killing in human A549 cells. Format: functional, cell-based. A digest of the protocol: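 A549 cells were grown 48 h in folate-free RPMI with 10% FBS and plated at 10⁶ per flask. After 24 h they were given inhibitor at various concentrations for 8 h, then 20 μM BCNU for 2 h. Medium was replaced with inhibitor-containing medium for 16–18 h. Cells were replated at 250–1000 per flask and grown 8 days. Crystal violet-stained colonies were counted.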

A short description of experiment [4]: as §1. A digest of the protocol:
as §2

The term EC50 denotes the concentration needed to bring the measured effect to its halfway point.

SMILES strings stand for the structures. The source made the active and inactive calls. The rule behind the calls is not given here.

Take `Nc1nc(OCc2ccc(COC(=O)CC[C@H](NC(=O)c3ccc(NCc4cnc5nc(N)[nH]c(=O)c5n4)cc3)C(=O)O)cc2)c2nc[nH]c2n1`: the ED50 was 700 nM in the experiment listed under Homo sapiens [1] and 240 nM in the experiment listed under Homo sapiens [2].
`Nc1nc(OCc2ccc(CO)cc2)c2nc[nH]c2n1`: the result in the experiment on HT-29 was Active. The values for the ED50 in the experiment listed under Homo sapiens [1] and in the experiment filed under Homo sapiens [2] were 400 nM and 100 nM, respectively.
In the case of `Nc1nc(OCc2ccccc2)c2ncn([C@H]3C[C@H](OC(=O)CC[C@H](NC(=O)c4ccc(NCc5cnc6nc(N)[nH]c(=O)c6n5)cc4)C(=O)O)[C@@H](CO)O3)c2n1`, the ED50 in experiment [3] is 100000 nM; in the experiment filed under Homo sapiens [1] it was 16 nM; in the experiment filed under Homo sapiens [2], 680 nM. Further, the outcome with HT-29, in the experiment on KB and in the experiment on A549 was Active.
On to `Nc1nc(OCc2ccccc2)c2ncn([C@H]3C[C@H](O)[C@@H](CO)O3)c2n1`, for which the ED50 in the experiment filed under Homo sapiens [1] was found to be 2000 nM; in the experiment listed under Homo sapiens [2] it was 40000 nM.
Regarding `Nc1nc(OCc2ccccc2)c2ncn([C@H]3C[C@H](O)[C@@H](COC(=O)CC[C@H](NC(=O)c4ccc(NCc5cnc6nc(N)[nH]c(=O)c6n5)cc4)C(=O)O)O3)c2n1`, the outcome in the experiment on HT-29, with KB and in the experiment on A549 was Active. Also, the ED50 in the experiment listed under Homo sapiens [1] is 640 nM. In addition, the EC50 in experiment [4] was 3060 nM.
As for `Nc1nc(OCc2ccccc2)c2nc[nH]c2n1`, the values for the ED50 in the experiment filed under Homo sapiens [1] and in the experiment filed under Homo sapiens [2] were 300 nM and 100 nM, respectively.
